Test results taken from article PMC3038628 (Journal of molecular biology, 2010).
Numbering of substitutions follows the chain as printed. Names may count otherwise.

B1: F165D: α-TTP mutant, Phe165 to Asp (helix A8) (protein, UniProt P49638 1-278, looked up, variant F165D)
Alpha-tocopherol transfer …: MAEARSQPSAGPQLNALPDHSPLLQPGLAALRRRAREAGVPLAPLPLTDSFLLRFLRARDFDLDLAWRLLKNYYKWRAECPEISADLHPRSIIGLLKAGYHGVLRSRDPTGSKVLIYRIAHWDPKVFTAYDVFRVSLITSELIVQEVETQRNGIKAIFDLEGWQDSHAFQITPSVAKKIAAVLTDSFPLKVRGIHLINEPVIFHAVFSMIKPFLTEKIKERIHMHGNNYKQSLLQHFPDILPLEYGGEEFSMEDICQEWTNFIMKSEDYLSSISESIQ
B2: K217A: α-TTP mutant, surface Lys217 (helix A11) to Ala (protein, UniProt P49638 1-278, looked up, variant K217A)
Alpha-tocopherol transfer …: B1 Alpha-tocopherol transfer … with D165F, K217A
B3: F169A: α-TTP mutant, Phe169 to Ala (protein, UniProt P49638 1-278, looked up, variant F169A)
Alpha-tocopherol transfer …: B1 Alpha-tocopherol transfer … with D165F, F169A
B4: F165A: α-TTP mutant, Phe165 to Ala (protein, UniProt P49638 1-278, looked up, variant F165A)
Alpha-tocopherol transfer …: B1 Alpha-tocopherol transfer … with D165A
B5: F169D: α-TTP mutant, Phe169 to Asp (helix A8) (protein, UniProt P49638 1-278, looked up, variant F169D)
Alpha-tocopherol transfer …: B1 Alpha-tocopherol transfer … with D165F, F169D

Target: α-tocopherol transfer protein (α-TTP)
Test: not given
Conditions: cited from earlier work
In the case of `Cc1c(C)c2c(c(C)c1O)CC[C@@](C)(CCC[C@H](C)CCC[C@H](C)CCCC(C)C)O2` [α-tocopherol], the Kd is given as ~25 nM.

Test system: not listed separately
Test: FRET assay of NBD-Toc transfer from α-TTP variants to LUVs
Type: biochemical
Conditions: PC vesicles; 0.225 μM NBD-Toc, 2 μM α-TTP, 100 μM vesicles; room temperature
In short: (§1)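 Each protein (4 μM) was preloaded with 0.45 μM NBD-Toc for 15 min in SET buffer (pH 7.4). It was then stopped-flow mixed at room temperature with 200 μM acceptor vesicles of 97% liver PC and 3% TRITC-PE (finals 0.225 μM, 2 μM, 100 μM). Vesicles were sonicated SUVs (~60 nm) or extruded LUVs (150 nm). NBD quench was normalised to initial fluorescence and fitted single-exponentially.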
For B1, the “Rate of NBD-Toc transfer to LUV, Rate” value was 0.009 ± 0.005 s⁻¹.
With B2 the “Rate of NBD-Toc transfer to LUV, Rate” value was 0.010 ± 0.004 s⁻¹.
In the case of B3, the “Rate of NBD-Toc transfer to LUV, Rate” value is reported as 0.008 ± 0.002 s⁻¹.
In the case of B4, the “Rate of NBD-Toc transfer to LUV, Rate” value is reported as 0.005 ± 0.002 s⁻¹.

Same assay, conditions: relative to wild type
With B1 the “Rate of NBD-Toc transfer to LUV, Rate^mut/Rate^wt” value (shortened to “Rate … to LUV, Rate^mut/Rate^wt”) was 56%.
In the case of B5, the “Rate … to LUV, Rate^mut/Rate^wt” value is reported as 0%.
For B2, the “Rate … to LUV, Rate^mut/Rate^wt” value was 62%.
With B3 the “Rate … to LUV, Rate^mut/Rate^wt” value was 48%.
For B4, the “Rate … to LUV, Rate^mut/Rate^wt” value was 34%.

Test system: HepG2 cells
Test: α-TTP-induced secretion of NBD-tocopherol from cultured hepatocytes
Type: cell-based, Human
Conditions: transiently transfected HepG2; NBD-Toc fluorescence
In short: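 HepG2/C3A cells on collagen-coated coverslips (DMEM, 10% FBS) were transiently transfected with α-TTP variants in pcDNA3.1, with mock controls. At 30 h they received 5 μM lipoprotein-complexed NBD-tocopherol for 16–18 h at 37 °C, then 4 h in normal medium for secretion. Cells were fixed, permeabilised and DAPI-stained. NBD fluorescence was imaged at 40× over >14 fields per slide, normalised to cell number; expression was checked by Western blot.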
With B5 the “Inhibition of tocopherol secretion as compared to the wild-type TTP” value was 5 fold.
For B3, the “Inhibition of tocopherol secretion as compared to the wild-type TTP” value was 2 fold.

Test system: not listed separately
Test: FRET assay of NBD-Toc transfer from α-TTP variants to SUVs
Type: biochemical
Conditions: PC vesicles; 0.225 μM NBD-Toc, 2 μM α-TTP, 100 μM vesicles; room temperature
In short: as §1
With B1 the “Rate of NBD-Toc transfer to SUV, Rate” value was 0.013 ± 0.001 s⁻¹.
For B5, the “Rate of NBD-Toc transfer to SUV, Rate” value was 0.015 ± 0.002 s⁻¹.
With B2 the “Rate of NBD-Toc transfer to SUV, Rate” value was 0.130 ± 0.011 s⁻¹.
In the case of B3, the “Rate of NBD-Toc transfer to SUV, Rate” value is reported as 0.067 ± 0.006 s⁻¹.
In the case of B4, the “Rate of NBD-Toc transfer to SUV, Rate” value is reported as 0.037 ± 0.002 s⁻¹.

Same assay, conditions: reduction relative to wild type
With B1 the “Reduction of rate of transfer to SUVs” value was 90%.
In the case of B5, the “Reduction of rate of transfer to SUVs” value is reported as 88%.
With B3 the “Reduction of rate of transfer to SUVs” value was 47%.
With B4 the “Reduction of rate of transfer to SUVs” value was 71%.

Same assay, conditions: relative to wild type
With B1 the “Rate of NBD-Toc transfer to SUV, Rate^mut/Rate^wt” value (shortened to “Rate … to SUV, Rate^mut/Rate^wt”) was 10%.
In the case of B5, the “Rate … to SUV, Rate^mut/Rate^wt” value is reported as 12%.
With B2 the “Rate … to SUV, Rate^mut/Rate^wt” value was 102%.
With B3 the “Rate … to SUV, Rate^mut/Rate^wt” value was 53%.
In the case of B4, the “Rate … to SUV, Rate^mut/Rate^wt” value is reported as 29%.

Test system: not listed separately
Test: Dual polarization interferometry of protein adsorption to immobilized bilayer
Type: binding
Conditions: 0.50 μM protein injection
In short: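 Recombinant α-TTP (E. coli BL21(DE3), glutathione affinity, thrombin-cleaved) was dialysed 1 h at 4 °C into pH 7.4 phosphate/137 mM NaCl buffer. It was injected at 25 μl/min for 8 min over a 90:10 DOPC:DOPS bilayer on a silicon oxynitride chip at 20 °C. Adsorbed mass was measured at 0.5 and 1.0 μM in quadruplicate, two channels each. Kd came from fitting Bmax against concentration.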
With B1 the “Ads^mut/Ads^wt (0.50 μM injection)” value was 0.11.
For B5, the “Ads^mut/Ads^wt (0.50 μM injection)” value was 0.18.
In the case of B2, the “Ads^mut/Ads^wt (0.50 μM injection)” value is reported as 1.71.
For B3, the “Ads^mut/Ads^wt (0.50 μM injection)” value was 0.33.
In the case of B4, the “Ads^mut/Ads^wt (0.50 μM injection)” value is reported as 0.37.

Same assay, conditions: 1.0 μM protein injection
With B1 the “Ads^mut/Ads^wt (1.0 μM injection)” value was 0.19.
With B5 the “Ads^mut/Ads^wt (1.0 μM injection)” value was 0.23.
For B2, the “Ads^mut/Ads^wt (1.0 μM injection)” value was 1.80.
For B3, the “Ads^mut/Ads^wt (1.0 μM injection)” value was 0.51.
In the case of B4, the “Ads^mut/Ads^wt (1.0 μM injection)” value is reported as 0.45.

Same assay, conditions: injection concentration not stated
For B1, the “Adsorption/binding to immobilized bilayers by DPI, % of wild type” value was 11%.
With B2 the “Adsorption/binding to immobilized bilayers by DPI, % of wild type” value was 171%.

Same assay, conditions: printed "for LUVs"
For B2, the “Binding to immobilized bilayers, % of WT” value was 180%.

Same assay, conditions: printed "for SUVs"
With B2 the “Binding to immobilized bilayers, % of WT” value was 171%.

Same assay, conditions: relative to wild type
For B1, the “Fold change in affinity” value was 12.2.
In the case of B5, the “Fold change in affinity” value is reported as 14.3.
For B4, the “Fold change in affinity” value was 5.1.

Test system: not listed separately
Test: Filtration
Type: binding
Conditions: compared with wild type
In short: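 Recombinant α-TTP (31.5 μg) was incubated with increasing concentrations of sonicated SUVs or extruded 150 nm LUVs in SET buffer for 30 min at room temperature. Mixtures were spun through 100 kDa-cutoff filters at 10,000g for 20 min to separate vesicle-bound from free protein. Protein was resolved on gels, stained with colloidal Coomassie and quantified by band densitometry.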
In the case of B1, the “Vesicle binding to SUVs (in words)” value is reported as “diminished vesicle binding”.
With B2 the “Vesicle binding to SUVs (in words)” value was “essentially indistinguishable”.
With B3 the “Vesicle binding to SUVs (in words)” value was “diminished vesicle binding”.
In the case of B4, the “Vesicle binding to SUVs (in words)” value is reported as “diminished vesicle binding”.
